# Legend:
# Paracoccus sp. [1] = test: Anti-biofilm activity against Paracoccus sp. 4M6 assessed as inhibition of bacterial adhesion incubated for 15 hrs at 20 degC by Syto 61 dye based fluorimetric assay; format: functional, organism-based
# Procedure, shortened: (§1)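 Biofilm formation (adhesion) of the marine strains was measured with the Syto 61 fluorophore, using a method adapted from Leroy et al. Compounds were first screened at 200 µM, and the value is % adhesion at that concentration. EC50 values were derived from the same assay.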
# [2] = tested on: Pseudoalteromonas lipolytica; test: Anti-biofilm activity against Pseudoalteromonas lipolytica TC8 assessed as bacterial adhesion at 200 uM incubated for 15 hrs at 20 degC by Syto 61 dye based fluorimetric assay relative to control; format: functional; procedure, shortened: as §1
# Pseudoalteromonas ulvae [3] = test: Anti-biofilm activity against Pseudoalteromonas ulvae TC14 assessed as inhibition of bacterial adhesion incubated for 15 hrs at 20 degC by Syto 61 dye based fluorescence assay; format: functional, organism-based; procedure, shortened: as §1
# Paracoccus sp. [4] = test: Anti-biofilm activity against Paracoccus sp. 4M6 assessed as bacterial adhesion at 200 uM incubated for 15 hrs at 20 degC by Syto 61 dye based fluorimetric assay relative to control; format: functional; procedure, shortened: as §1
# [5] = tested on: Pseudoalteromonas lipolytica; test: Anti-biofilm activity against Pseudoalteromonas lipolytica TC8 assessed as inhibition of bacterial adhesion incubated for 15 hrs at 20 degC by Syto 61 dye based fluorimetric assay; format: functional, organism-based; procedure, shortened: as §1
# Pseudoalteromonas ulvae [6] = test: Anti-biofilm activity against Pseudoalteromonas ulvae TC14 assessed as bacterial adhesion at 200 uM incubated for 15 hrs at 20 degC by Syto 61 dye based fluorescence assay relative to control; format: functional; procedure, shortened: as §1
# [7] = tested on: Pseudoalteromonas lipolytica; test: Growth inhibition of Pseudoalteromonas lipolytica TC8 at 100 uM measured every hr for 6 hrs by turbidimetric method; format: organism-based; settings: in vivo
# Procedure, shortened: (§2)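 Bacterial growth of TC14, TC8 and 4M6 was followed with test compounds at 100 µM. Ampicillin at 5 µM served as the reference antibiotic.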
# Pseudoalteromonas ulvae [8] = test: Effect on cell viability of Pseudoalteromonas ulvae TC14 at 100 uM measured after 6 hrs by resazurin dye based fluorescence assay; format: organism-based
# Procedure, shortened: (§3)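 Viability was scored with resazurin, following the same protocol as the Syto 61 antiadhesion assay. Compounds were tested at 5, 10, 20, 50, 100 and 200 µM on each strain, and the 5 and 100 µM points are the ones reported.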
# [9] = tested on: Pseudoalteromonas lipolytica; test: Effect on cell viability of Pseudoalteromonas lipolytica TC8 at 100 uM measured after 6 hrs by resazurin dye based fluorescence assay; format: organism-based; procedure, shortened: as §3
# [10] = tested on: Pseudoalteromonas lipolytica; test: Effect on cell viability of Pseudoalteromonas lipolytica TC8 at 5 uM measured after 6 hrs by resazurin dye based fluorescence assay; format: organism-based; procedure, shortened: as §3
# Pseudoalteromonas ulvae [11] = test: Growth inhibition of Pseudoalteromonas ulvae TC14 at 100 uM measured every hr for 6 hrs by turbidimetric method; format: organism-based; settings: in vivo; procedure, shortened: as §2
# Paracoccus sp. [12] = test: Growth inhibition of Paracoccus sp. 4M6 at 100 uM measured every hr for 6 hrs by turbidimetric method; format: organism-based; settings: in vivo; procedure, shortened: as §2
# Paracoccus sp. [13] = test: Effect on cell viability of Paracoccus sp. 4M6 at 100 uM measured after 6 hrs by resazurin dye based fluorescence assay; format: organism-based; procedure, shortened: as §3
# Paracoccus sp. [14] = test: Effect on cell viability of Paracoccus sp. 4M6 at 5 uM measured after 6 hrs by resazurin dye based fluorescence assay; format: organism-based; procedure, shortened: as §3
# Pseudoalteromonas ulvae [15] = test: Effect on cell viability of Pseudoalteromonas ulvae TC14 at 5 uM measured after 6 hrs by resazurin dye based fluorescence assay; format: organism-based; procedure, shortened: as §3
# [16] = Paracoccus sp. (in: a-proteobacteria), 4M6, 15 h
# [17] = Pseudoalteromonas ulvae, TC14, 15 h
# [18] = Pseudoalteromonas lipolytica, TC8, 15 h
Molecule,EC50 (Paracoccus sp. [1]; [16]),Activity [2],EC50 (Pseudoalteromonas ulvae [3]; [17]),Activity (Paracoccus sp. [4]),"EC50 [5, 18]",Activity (Pseudoalteromonas ulvae [6]),also measured
CN(C)CCOc1ccc(CCn2cc(CCCCCCc3cn(CCc4ccc(OCCN(C)C)c(Br)c4)nn3)nn2)cc1Br,> 200 µM,54.4%,> 200 µM,59.5%,> 200 µM,,
CN(C)CCCOc1ccc(CCn2cc(CCCCc3cn(CCc4ccc(OCCCN(C)C)c(Br)c4)nn3)nn2)cc1Br,> 200 µM,89.2%,> 200 µM,80.7%,> 200 µM,66.5%,
CN(C)CCCOc1ccc(CCn2cc(CNCc3cn(CCc4ccc(OCCCN(C)C)c(Br)c4)nn3)nn2)cc1Br,> 200 µM,,> 200 µM,56.3%,,45%,
CN(C)CCCOc1ccc(CCn2cc(CCCc3cn(CCc4ccc(OCCCN(C)C)c(Br)c4)nn3)nn2)cc1Br,> 200 µM,,> 200 µM,77.2%,> 200 µM,,
CN(C)CCOc1ccc(CCn2cc(CNCc3cn(CCc4ccc(OCCN(C)C)c(Br)c4)nn3)nn2)cc1Br,> 200 µM,,,51.8%,,40.9%,
CN(C)CCOc1ccc(CCn2cc(CCCCc3cn(CCc4ccc(OCCN(C)C)c(Br)c4)nn3)nn2)cc1Br,> 200 µM,58.5%,> 200 µM,57.4%,> 200 µM,,
Oc1ccc(CCn2cc(CNCc3cn(CCc4ccc(O)c(Br)c4)nn3)nn2)cc1Br,88.3 µM,,59.9 µM,27.9%,80.3 µM,,
COc1ccc(CCn2cc(-c3cccc(-c4cn(CCc5ccc(OC)c(Br)c5)nn4)c3)nn2)cc1Br,> 200 µM,101.1%,> 200 µM,76.2%,> 200 µM,74.1%,
Oc1ccc(CCn2cc(CCCc3cn(CCc4ccc(O)c(Br)c4)nn3)nn2)cc1Br,> 200 µM,63.5%,> 200 µM,83.4%,> 200 µM,53.1%,
CN(C)CCOc1ccc(CCn2cc(CCCc3cn(CCc4ccc(OCCN(C)C)c(Br)c4)nn3)nn2)cc1Br,> 200 µM,57%,> 200 µM,51.5%,> 200 µM,,
COc1ccc(CCn2cc(CNCc3cn(CCc4ccc(OC)c(Br)c4)nn3)nn2)cc1Br,194 µM,,,46.3%,,,
Oc1ccc(CCn2cc(CCCCCCc3cn(CCc4ccc(O)c(Br)c4)nn3)nn2)cc1Br,> 200 µM,75%,> 200 µM,78.1%,> 200 µM,61.7%,
CN(C)CCOc1ccc(CCn2cc(-c3cccc(-c4cn(CCc5ccc(OCCN(C)C)c(Br)c5)nn4)c3)nn2)cc1Br,> 200 µM,65.1%,> 200 µM,66.9%,> 200 µM,62.2%,
CN(C)CCCOc1ccc(CCn2cc(CCCCCCc3cn(CCc4ccc(OCCCN(C)C)c(Br)c4)nn3)nn2)cc1Br,> 200 µM,72.3%,> 200 µM,84.7%,> 200 µM,71%,
COc1ccc(CCn2cc(COCc3cn(CCc4ccc(OC)c(Br)c4)nn3)nn2)cc1Br,164 µM,42.8%,,44.9%,,38.5%,
COc1ccc(CCn2cc(CCCc3cn(CCc4ccc(OC)c(Br)c4)nn3)nn2)cc1Br,> 200 µM,50%,> 200 µM,49.2%,> 200 µM,,
COc1ccc(CCn2cc(CCCCCCc3cn(CCc4ccc(OC)c(Br)c4)nn3)nn2)cc1Br,> 200 µM,78.3%,> 200 µM,69.2%,> 200 µM,62.7%,
Oc1ccc(CCn2cc(-c3cccc(-c4cn(CCc5ccc(O)c(Br)c5)nn4)c3)nn2)cc1Br,> 200 µM,66.5%,> 200 µM,61.5%,> 200 µM,56.8%,
Oc1ccc(CCn2cc(CCCCc3cn(CCc4ccc(O)c(Br)c4)nn3)nn2)cc1Br,> 200 µM,,> 200 µM,52.4%,> 200 µM,,
CN(C)CCCOc1ccc(CCn2cc(COCc3cn(CCc4ccc(OCCCN(C)C)c(Br)c4)nn3)nn2)cc1Br,> 200 µM,,,53.7%,> 200 µM,,
CN(C)CCOc1ccc(CCn2cc(COCc3cn(CCc4ccc(OCCN(C)C)c(Br)c4)nn3)nn2)cc1Br,146 µM,,91.8 µM,40.4%,,,
Oc1ccc(CCn2cc(COCc3cn(CCc4ccc(O)c(Br)c4)nn3)nn2)cc1Br,198 µM,50.3%,,47.8%,,40.3%,
CN(C)CCOc1ccc(CCn2cc(-c3ccc(-c4cn(CCc5ccc(OCCN(C)C)c(Br)c5)nn4)cc3)nn2)cc1Br,5.1 µM,14.6%,0.9 µM,10.1%,5.1 µM,0%,growth inhibition (GI) [7]: Toxic; Activity (Pseudoalteromonas ulvae [8]): Toxic; Activity [9]: Toxic; Activity [10]: Non-Toxic; growth inhibition (GI) (Pseudoalteromonas ulvae [11]): Toxic; growth inhibition (GI) (Paracoccus sp. [12]): Toxic; Activity (Paracoccus sp. [13]): Toxic; Activity (Paracoccus sp. [14]): Non-Toxic; Activity (Pseudoalteromonas ulvae [15]): Non-Toxic
COc1ccc(CCn2cc(CCCCc3cn(CCc4ccc(OC)c(Br)c4)nn3)nn2)cc1Br,> 200 µM,,> 200 µM,50.9%,> 200 µM,,
Oc1ccc(CCn2cc(-c3ccc(-c4cn(CCc5ccc(O)c(Br)c5)nn4)cc3)nn2)cc1Br,59.9 µM,,40.9 µM,31.8%,> 200 µM,31.1%,
CN(C)CCCOc1ccc(CCn2cc(-c3cccc(-c4cn(CCc5ccc(OCCCN(C)C)c(Br)c5)nn4)c3)nn2)cc1Br,> 200 µM,71.6%,> 200 µM,78.1%,> 200 µM,65.3%,
tributyltin-oxide,,,,,,,EC50 (Paracoccus sp. [1]): 4 µM; EC50 (Pseudoalteromonas ulvae [3]): 0.7 µM; EC50 [5]: 7 µM

# Reference: ChEMBL document CHEMBL4330109, “Parallel synthesis of a bis-triazoles library as psammaplin A analogues: A new wave of antibiofilm compounds?” (Bioorg Med Chem Lett, 2019)
